Test results published in ChEMBL document CHEMBL1154083, “Synthesis and structure-activity relationship of 3beta-(4-alkylthio, -methylsulfinyl, and -methylsulfonylphenyl)tropane and 3beta-(4-alkylthiophenyl)nortropane derivatives for monoamine transporters” (Bioorg Med Chem, 2009).

Columns and labels:
[1] = molecular target: Sodium-dependent dopamine transporter (Homo sapiens, UniProt Q01959); test: Displacement of [3H]WIN-35428 from DAT
Summary of the method: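 [3H]WIN35,428 displacement at DAT; IC50 reported because DAT has two binding sites. Compounds tested as HCl or tartrate salts. Mean ± standard error of three or four experiments, each run in triplicate.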

[2] = molecular target: Sodium-dependent serotonin transporter (Homo sapiens, UniProt P31645); test: Displacement of [3H]paroxetine from 5-HTT
Sequence of Sodium-dependent serotonin transporter (P31645 whole entry): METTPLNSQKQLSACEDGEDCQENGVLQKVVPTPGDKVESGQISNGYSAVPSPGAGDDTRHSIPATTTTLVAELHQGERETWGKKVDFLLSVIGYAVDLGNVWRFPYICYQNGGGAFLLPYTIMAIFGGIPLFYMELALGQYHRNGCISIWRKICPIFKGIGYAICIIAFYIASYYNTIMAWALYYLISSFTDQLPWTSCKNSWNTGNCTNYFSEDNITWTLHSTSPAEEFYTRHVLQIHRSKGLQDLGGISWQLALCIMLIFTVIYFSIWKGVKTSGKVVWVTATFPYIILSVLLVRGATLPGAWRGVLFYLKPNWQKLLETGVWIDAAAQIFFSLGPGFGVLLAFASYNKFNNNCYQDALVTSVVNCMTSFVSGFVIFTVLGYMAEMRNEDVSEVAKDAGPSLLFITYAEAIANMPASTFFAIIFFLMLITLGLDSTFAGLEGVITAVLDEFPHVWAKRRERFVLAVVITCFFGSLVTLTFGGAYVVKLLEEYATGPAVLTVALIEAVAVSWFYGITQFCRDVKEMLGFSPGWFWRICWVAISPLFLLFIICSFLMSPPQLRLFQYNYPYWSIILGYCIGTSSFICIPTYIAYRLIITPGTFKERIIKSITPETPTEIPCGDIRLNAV
Summary of the method: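 Inhibition of [3H]paroxetine binding at 5-HTT, a single-site transporter, with Ki calculated from it. Compounds tested as HCl or tartrate salts. Mean ± standard error of three or four experiments, each run in triplicate.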

[3] = molecular target: Sodium-dependent noradrenaline transporter (Homo sapiens, UniProt P23975); test: Displacement of [3H]nisoxetine from NET
Sequence of Sodium-dependent noradrenaline transporter (P23975 whole entry): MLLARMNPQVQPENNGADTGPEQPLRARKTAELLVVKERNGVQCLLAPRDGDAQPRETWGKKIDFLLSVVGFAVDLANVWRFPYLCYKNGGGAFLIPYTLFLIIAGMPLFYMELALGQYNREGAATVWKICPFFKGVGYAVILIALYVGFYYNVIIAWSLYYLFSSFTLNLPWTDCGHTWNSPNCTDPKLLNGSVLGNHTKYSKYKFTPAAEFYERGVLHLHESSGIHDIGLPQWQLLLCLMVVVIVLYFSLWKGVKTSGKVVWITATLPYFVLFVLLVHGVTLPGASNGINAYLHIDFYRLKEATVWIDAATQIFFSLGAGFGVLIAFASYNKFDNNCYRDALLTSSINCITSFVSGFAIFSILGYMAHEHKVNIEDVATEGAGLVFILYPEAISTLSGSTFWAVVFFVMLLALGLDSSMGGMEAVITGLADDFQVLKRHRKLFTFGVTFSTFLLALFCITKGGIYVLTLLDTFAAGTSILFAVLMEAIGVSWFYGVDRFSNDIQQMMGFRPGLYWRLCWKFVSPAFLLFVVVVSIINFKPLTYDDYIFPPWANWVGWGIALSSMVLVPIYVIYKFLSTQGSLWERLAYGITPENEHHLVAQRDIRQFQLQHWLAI

[4] = Selectivity ratio of Ki for NET to Ki for 5-HTT
Summary of the method: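 NET/5-HTT selectivity: NET Ki (from [3H]nisoxetine binding) divided by 5-HTT Ki (from [3H]paroxetine binding). Both values are means of three or four triplicate experiments.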

[5] = Selectivity ratio of Ki for NET to IC50 for DAT
Summary of the method: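 NET/DAT selectivity: NET Ki (from [3H]nisoxetine binding) divided by DAT IC50 (from [3H]WIN35,428 binding). Both values are means of three or four triplicate experiments.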

Sequence of Sodium-dependent dopamine transporter (Q01959 whole entry): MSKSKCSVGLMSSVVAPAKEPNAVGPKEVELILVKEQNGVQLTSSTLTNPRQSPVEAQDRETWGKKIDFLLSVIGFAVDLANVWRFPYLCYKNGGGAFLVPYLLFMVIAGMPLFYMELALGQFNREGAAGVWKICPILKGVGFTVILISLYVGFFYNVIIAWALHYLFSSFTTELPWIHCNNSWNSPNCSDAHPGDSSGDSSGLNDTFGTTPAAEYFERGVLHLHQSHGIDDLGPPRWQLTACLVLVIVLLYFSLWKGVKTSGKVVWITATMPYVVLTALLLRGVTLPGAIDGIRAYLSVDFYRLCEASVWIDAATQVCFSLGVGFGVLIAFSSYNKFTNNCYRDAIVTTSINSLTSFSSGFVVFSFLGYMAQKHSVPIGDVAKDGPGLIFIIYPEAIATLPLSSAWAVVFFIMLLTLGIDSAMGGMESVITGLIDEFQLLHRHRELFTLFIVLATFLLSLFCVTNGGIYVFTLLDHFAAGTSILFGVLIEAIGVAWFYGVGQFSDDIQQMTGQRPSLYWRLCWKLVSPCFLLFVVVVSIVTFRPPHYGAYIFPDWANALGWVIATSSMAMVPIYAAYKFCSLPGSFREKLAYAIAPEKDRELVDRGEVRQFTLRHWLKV

Row | SMILES | IC50 [1] [µM] | Ki [2] [µM] | Ki [3] [µM] | Ratio Ki [4] | Ratio [5]
1 | COC(=O)[C@H]1[C@@H](c2ccc(S(C)(=O)=O)cc2)C[C@@H]2CC[C@H]1N2C | > 10 | 0.208 | > 10 | > 48 | –
2 | COC(=O)[C@H]1[C@@H](c2ccc(SC)c(Br)c2)C[C@@H]2CC[C@H]1N2C | 0.0101 | 0.0006 | 0.121 | 202 | 12
3 | COC(=O)[C@H]1[C@@H](c2ccc(SC(C)C)cc2)C[C@@H]2CC[C@H]1N2C | 0.016 | 0.023 | 0.129 | 7 | 8
4 | COC(=O)[C@H]1[C@@H](c2ccc([S+](C)[O-])cc2)C[C@@H]2CC[C@H]1N2C (stereo partly specified) | 0.091 | 0.0043 | 0.515 | 120 | 6
5 | CCCN1C2CCC1[C@@H](C(=O)OC)[C@@H](c1ccc(SC)cc1)C2 (stereo partly specified) | 0.074 | 0.0057 | 1.2 | 211 | 16
6 | CCSc1ccc([C@H]2CC3CCC([C@H]2C(=O)OC)N3CCCF)cc1 (stereo partly specified) | 1.2 | 0.027 | > 2 | > 74 | 2
7 | COC(=O)[C@@H]1C2CCC(C[C@@H]1c1ccc(SC)cc1)N2 (stereo partly specified) | 0.028 | 0.00019 | 0.021 | 110 | 0.8
8 | CCSc1ccc([C@H]2CC3CCC(N3)[C@H]2C(=O)OC)cc1 (stereo partly specified) | 0.177 | 0.00126 | 0.118 | 94 | 0.7
9 | COC(=O)[C@H]1[C@@H](c2ccc(SC(F)(F)F)cc2)C[C@@H]2CC[C@H]1N2C | 0.2 | 0.008 | 1.9 | 238 | 10
10 | COC(=O)[C@H]1[C@@H](c2ccc([S+](C)[O-])c(Br)c2)C[C@@H]2CC[C@H]1N2C (stereo partly specified) | 0.076 | 0.0032 | 0.69 | 216 | 9
11 | COC(=O)[C@@H]1C2CCC(C[C@@H]1c1ccc(SC)cc1)N2CCCF (stereo partly specified) | 0.112 | 0.003 | 0.96 | 320 | 9
12 | C=CCN1C2CCC1[C@@H](C(=O)OC)[C@@H](c1ccc(SC)cc1)C2 (stereo partly specified) | 0.071 | 0.0055 | 2 | 364 | 28
13 | C=CCN1C2CCC1[C@@H](C(=O)OC)[C@@H](c1ccc(SCC)cc1)C2 (stereo partly specified) | 1.1 | 0.047 | > 2 | > 43 | > 2
14 | CCSc1ccc([C@H]2C[C@@H]3CC[C@H]([C@H]2C(=O)OC)N3C)cc1 | 0.232 | 0.0045 | 1.17 | 260 | 5
15 | CCCN1C2CCC1[C@@H](C(=O)OC)[C@@H](c1ccc(SCC)cc1)C2 (stereo partly specified) | 0.9 | 0.049 | > 2 | > 41 | > 2
16 | COC(=O)[C@H]1[C@@H](c2ccc(OC)cc2)C[C@@H]2CC[C@H]1N2C | – | 0.0043 | 1.11 | – | –
17 | COC(=O)[C@H]1[C@@H](c2ccc(SC)cc2)C[C@@H]2CC[C@H]1N2C | 0.009 | 0.0007 | 0.22 | 314 | 24
